Source: PubChem BioAssay
CHRM4 antagonist = human M4 muscarinic receptor antagonists, primary screen, CHO cells, Fluo-8 calcium fluorescence | Muscarinic acetylcholine receptor M4 (Homo sapiens), P08173 | CHO-hM4 cells, ACh EC80 | inhibition, % at 3 µM | 0.73% of 360,000 active | AID 624125, 2012;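 active = inhibition above its plate's cutoff, the mean inhibition of sample wells plus 3 SD, cut at about 27% in these data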
CHRM5 agonist = human M5 muscarinic receptor agonists, primary screen, CHO-K1 cells, Fluo-8 calcium fluorescence. AID 624037, 2012. activation, % at 3 µM. CHO-K1 hM5 cells; 0% DMSO wells, 100% maximal acetylcholine response. Muscarinic acetylcholine receptor M5 (Homo sapiens), P08912. 0.19% of 360,000 active;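 active = activation above the run's mean over test compounds plus 3 SD, cut at about 23% in these data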;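 also: signal is peak over basal fluorescence ratio across the kinetic read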
Target sequence (P08912 whole entry, looked up): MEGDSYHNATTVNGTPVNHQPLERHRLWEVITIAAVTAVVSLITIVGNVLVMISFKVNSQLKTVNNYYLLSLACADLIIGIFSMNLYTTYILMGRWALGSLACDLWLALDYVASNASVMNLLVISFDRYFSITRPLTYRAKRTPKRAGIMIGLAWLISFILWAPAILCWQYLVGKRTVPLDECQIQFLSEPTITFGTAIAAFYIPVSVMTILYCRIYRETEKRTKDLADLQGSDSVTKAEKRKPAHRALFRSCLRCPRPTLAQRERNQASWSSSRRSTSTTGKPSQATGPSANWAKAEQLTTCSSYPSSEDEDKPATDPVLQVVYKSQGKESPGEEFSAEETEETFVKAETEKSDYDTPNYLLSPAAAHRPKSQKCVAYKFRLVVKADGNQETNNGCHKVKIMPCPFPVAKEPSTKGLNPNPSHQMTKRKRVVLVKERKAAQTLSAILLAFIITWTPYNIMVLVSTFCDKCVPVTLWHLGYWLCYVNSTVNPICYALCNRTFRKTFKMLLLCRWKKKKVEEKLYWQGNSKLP
M4 PAM = human M4 muscarinic receptor positive allosteric modulators, primary screen, CHO-K1 cells, Fluo-8 calcium fluorescence. CHO-K1 hM4/Gqi5, ACh EC20; 0% = ACh EC20, 100% = maximal ACh. activation, % at 3 µM. 0.4% of 360,000 active. AID 624126, 2012;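 active = activation above its plate's cutoff, the mean activation of sample wells plus 3 SD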
CHRM5 PAM = human M5 muscarinic receptor positive allosteric modulators, primary screen, CHO-K1 cells, Fluo-8 calcium fluorescence. Muscarinic acetylcholine receptor M5 (Homo sapiens), P08912. CHO-K1 hM5, ACh EC20 PAM; 0% = ACh EC20, 100% = ACh EC100. activation, % at 3 µM. 0.3% of 360,000 active. AID 624038, 2012;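 active = activation above the run cutoff, the mean activation of all test compounds plus 3 SD, cut at about 18% in these data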
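system = human M5 receptor in CHO-K1 cells | reagent = EC20 acetylcholine as agonist stimulus | compound dosing = single-point, 3 µM nominal | incubation = Fluo-8 loading 80 min at 37 °C plus 30 min room temperature | detection = Fluo-8 calcium dye fluorescence, kinetic read | benchmarks = low control EC20 acetylcholine (0%), high control EC100 acetylcholine (100%)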
M5 antag = human M5 muscarinic receptor antagonists, primary screen, CHO cells, Fluo-8 calcium fluorescence; 0.59% of 360,000 active; CHO-hM5 cells, ACh EC80; inhibition, % at 3 µM; AID 624040, 2012; Muscarinic acetylcholine receptor M5 (Homo sapiens), P08912;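 active = inhibition above a per-plate cutoff, the mean of that plate's test compounds plus 3 SD, cut at about 27% in these data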
M4 ag = human M4 muscarinic receptor agonists, primary screen, CHO-K1 cells, Fluo-8 calcium fluorescence. Muscarinic acetylcholine receptor M4 (Homo sapiens), P08173. CHO-K1 hM4/Gqi5; vehicle 0%, full acetylcholine response 100%. activation, % at 3 µM. 0.14% of 360,000 active;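 active = activation above the run mean over all test wells plus 3 SD, cut at about 32% in these data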;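 also: peak over basal fluorescence ratio per well then scaled between controls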
Hits are given with their value; . = inactive; + = active, no number. In the library only some 1.9% were active in any assay of this set; here they are far more common.

SMILES	CHRM4 antagonist	CHRM5 agonist	M4 PAM	CHRM5 PAM	M5 antag	M4 ag
CSc1ccc(-c2cc3c(c4c2ccn4C)C2CCC3O2)cc1 (stereo not given)	.	.	.	.	.	.
C[C@@H]1C2CC(C/C2=N\NC(=O)c2ccncc2)C1(C)C (stereo not given in full)	.	.	.	39	.	.
CCn1c(-c2cc(-c3ccc(C)cc3)nc3ccccc23)n[nH]c1=S	.	.	.	.	98	.
COc1ccccc1-c1cnc(C(O)c2ccc(CN3CCCCC3)cc2)[nH]1 (stereo not given)	.	.	.	.	.	.
COc1c(C)cc(C(O)c2ncc(-c3ccc4ccccc4c3)[nH]2)cc1C (stereo not given)	.	.	.	.	.	.
CCc1nnc(NC(=O)c2cc(-c3ccccn3)nc3ccccc23)s1	.	.	19	.	.	.
CCOC1=C2CN(S(=O)(=O)c3ccc(C)cc3)[C@@H](c3ccccc3)C[C@H]2[C@H]2C(=O)N(c3ccccc3)C(=O)[C@H]2C1	.	.	.	.	.	.
CCCNc1nc(C)cc(-c2cc(-c3ccccc3)on2)n1	.	.	.	.	.	.
O=C(c1cc(C2CCCCN2C(=O)OCCF)on1)N1CCOCC1 (stereo not given)	.	.	.	.	.	.
Cc1[nH]c2ccccc2c1/C=N/Nc1ccc([N+](=O)[O-])cc1	.	.	.	.	31	.
CCOC(=O)C1=CCN(S(=O)(=O)c2ccccc2Cl)C1c1cccc(Cl)c1 (stereo not given)	.	.	.	.	.	.
O=C(NCc1ccccc1Cl)C(=O)c1cn(CC(=O)N2CCOCC2)c2ccccc12	.	.	.	23.1	.	.
COc1ccc(CCNC(=O)COC(=O)C2CC2)cc1OC	.	.	.	20	.	.
O=C(O)c1cccc(S(=O)(=O)NCCC(c2ccccc2)c2ccccc2)c1	.	.	23	.	.	.
O=C(NCc1nnc(SC/C=C/c2ccccc2)o1)c1ccco1	.	.	.	.	.	.
COCCN(CC(=O)Nc1cccc(C)c1C)C(=O)/C=C/c1ccc2c(c1)OCCO2	.	.	.	.	.	.
CC(=O)OCCCCCCCCCCC[N+]1(C)CCCCC1	56	.	.	.	.	.
COc1ccc(C(O)c2nc(-c3cc(F)cc(Cl)c3)cs2)cc1 (stereo not given)	.	.	.	.	.	.
COc1ccc2c(c1)OC[C@H]1[C@H]2N2C(=O)c3ccccc3NC(=O)[C@@]2(C)[C@H]1c1ccccc1	56	.	.	.	.	.
CC(C)(C)n1nnnc1C(c1cccc(C#N)c1)N1CCCCCC1 (stereo not given)	.	.	.	26	.	.
COc1ccc(OC)c(-c2cc(C(=O)N3CCN(c4ncccn4)CC3)c3ccccc3n2)c1	.	.	.	.	31	.
Cc1ccc(-c2csc(NC(=O)c3ccc4c(=O)n5c(nc4c3)CCCCC5)n2)cc1	.	.	23	.	.	.
Cc1sc[n+](CC(=O)c2ccc(Br)cc2)c1C	.	.	.	.	.	.
CCOC(=O)c1noc2c1CCC2	.	.	.	.	.	.
Nc1nc(Nc2ccccc2F)nc(NCc2ccccc2)c1[N+](=O)[O-]	.	.	.	19.1	.	.
SMILES	CHRM4 antagonist	CHRM5 agonist	M4 PAM	CHRM5 PAM	M5 antag	M4 ag
S=C1Cc2ccccc2N1	.	.	38.5	.	.	.
CS(=O)(=O)N(CC(=O)NC1CC2CCC1C2)c1cccc(C(F)(F)F)c1 (stereo not given)	.	.	.	.	.	.
C#CC[N+]1(CC#Cc2ccccc2)CCCC1	.	.	.	.	.	.
O=C1/C(=C/c2ccc(N3CCCC3)cc2)NC(=S)N1C1CC1	35.5	69.4	.	.	53.9	46.1
NCCc1nnc(SCc2ccccc2Cl)o1	.	.	.	.	.	.
COC(=O)C1(C)CCCC2(C)C3CCC(C(C)C)C(CO)C3C(CO)CC12 (stereo not given)	29	.	.	.	.	.
CCCC(=O)OCCNc1cc(Sc2nccn2C)c2nonc2c1[N+](=O)[O-]	36.5	.	.	.	.	.
N#CC(C#N)=C1C=CC=CN1/C(=C\c1ccco1)C(=O)c1ccc(Br)cc1	69	.	.	.	.	.
C/C(=N\OCc1ccc(C#N)cc1)c1ccccc1	.	.	.	.	.	.
CCCCn1nnnc1C(c1ccccc1)N1CCN(c2cccc(C)c2C)CC1 (stereo not given)	.	.	.	.	.	.
COc1cccc(Nc2nc(C(N)c3ccccc3)cs2)n1 (stereo not given)	.	.	.	.	.	.
CC[n+]1ccccc1/C=C1\Sc2ccc(C)cc2N1C	.	.	.	.	.	.
CC(C)OP(=O)(OC(C)C)C(Nc1ccc(C(=O)O)cc1)c1ccccc1 (stereo not given)	38.0	.	31.8	.	.	.
CN1C(=S)SC(C)(C)C1(C)NO (stereo not given)	.	.	.	26	.	.
Cc1ccc(Nc2nc(NCc3ccccc3)nc3ccsc23)c(C)c1	57	.	.	.	32	39
COc1ccc(Cl)cc1-c1cc(C(=O)Nc2ccc(C(C)(C)C)cc2)[nH]n1	.	.	.	.	.	.
CCCCCN1C(=O)Cn2c(nc3ccccc3c2=O)C1C (stereo not given)	.	.	.	18	.	.
Cc1ccc(-n2c(SCC(N)=O)nc(O)cc2=O)cc1	.	.	.	.	.	.
COc1ccc(C(CCN2CCCCC2)c2c(OC)cc(OC)c3c(-c4ccccc4)cc(=O)oc23)cc1 (stereo not given)	34	.	.	.	.	.
CN(C)CCOc1ccc2c(c1)Sc1ccccc1CC2=O	.	.	.	.	.	.
Cc1c(C(=O)NCc2ccco2)sc(=O)n1Cc1ccc(S(C)(=O)=O)cc1	.	.	.	.	.	.
CN(C)CCCN(C(=O)c1cccs1)c1nc(-c2ccccc2)cs1	28	.	.	.	.	.
